Results published in ChEMBL document CHEMBL4513216, “Probing the Open Global Health Chemical Diversity Library for Multistage-Active Starting Points for Next-Generation Antimalarials” (ACS Infect Dis, 2020).

Assay: Toxicity liver stage against HepG2, at 10uM
Type: cell-based
Parameters: test concentration 10 uM, cell line HepG2-A16-CD81EGFP
Conditions: human, HepG2-A16-CD81EGFP cells; read-out: INHIBITION
In short: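 Uninfected HepG2-A16-CD81EGFP cells, 3 × 10^3 per well, 1536-well, plated on prespotted compound at 10 μM final, parasite-free screening media added to match infected plates; puromycin 10 μM positive, DMSO 0.5% negative; run in parallel with 48 h PbLuc assay at 37 °C, 5% CO2; viability by CellTiter-Glo luminescence, normalized to controls.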

SMILES	cytotoxicity at 10 µM
CC(C)CC(=O)N1CC(=O)N(CCc2ccccc2)CC(O)C1 (stereo not given)	-6.4%
O=C(c1cc(Cl)cc(Cl)c1)N1CCN(c2nccs2)CC1	-5.69%
Cc1cnn(CC2CCCN2C(=O)c2cc3ccccc3[nH]c2=O)c1 (stereo not given)	2.38%
Cn1cc(CN2CCC[C@]3(C[C@H](Oc4ccccn4)CO3)C2)cn1	5.44%
Cc1ccn2c(=O)cc(CSCC(=O)Nc3nnc(C(C)C)s3)nc2c1	-8.93%
Cc1nn(C)c(C)c1CCC(=O)NCC1(C(N)=O)CCOCC1	7.75%
COc1c(C)cnc(CN2CCCCC2CCN2CCOCC2)c1C (stereo not given)	-4.27%
CC(c1ccco1)N(C)Cc1cc2cc3c(cc2[nH]c1=O)OCO3 (stereo not given)	2.59%
Cc1ncc(C(=O)NCCNC(=O)Cc2cccc(F)c2)s1	-4.53%
CC(Cn1cccn1)NCCS(=O)(=O)c1ccccc1 (stereo not given)	-3.63%
O=C(c1cccc(S(=O)(=O)NCCCn2cccn2)c1)N1CCOCC1	5.78%
Cc1cccc(CN2C[C@@H]3COC[C@]3(COCC(=O)N(C)C)C2)n1	-1.95%
Cc1nc(COc2ccc(OC(C)C(N)=O)cc2)oc1C (stereo not given)	-1.65%
CCOc1ccnc(N2CCCN(C(=O)c3cc[nH]c3C)CC2)n1	0.893%
CNc1cc(CNC(=O)c2ccnc(OC)c2)nc(-c2ccncc2)n1	-7.08%
CCn1ccc(-c2cc(C(=O)O)n3nc(C(F)(F)F)c(Br)c3n2)n1	-1.47%
O=C(CCS(=O)(=O)C1CCCC1)N1CCC(O)(C(F)(F)F)C1 (stereo not given)	18.9%
CCCS(=O)(=O)N1CCC2(CC1)COCCN(C(C)=O)C2	15.9%
CC1(C)OC(=O)N(CCCC(=O)c2ccc(F)cc2)C1=O	-4.87%
CCNC(=O)[C@@H]1C[C@@H](N)CN1C(=O)c1cc2ccccc2[nH]1	-9.6%
CC(c1cccc(O)c1)N(C)S(N)(=O)=O (stereo not given)	-1.89%
CC(C)Cc1nc(CN2CCOC(Cn3cncn3)C2)no1 (stereo not given)	2.07%

SMILES	cytotoxicity at 10 µM
O=C(CCCc1ccccn1)Nc1cccc(N2CCCNC2=O)c1	1.94%
CCOC1CCN(C(=O)NCCc2ccn(-c3ccccc3)n2)CC1	-0.088%
CN1C(=O)CO[C@H](c2ccc(NC(=O)Nc3ccccc3)cc2)[C@H]1CO	-1.63%
CC1CCCN(C(=O)Cn2cc(I)cn2)C1 (stereo not given)	0.106%
COCCc1noc(CN2CC(Cc3ccccc3)CC2=O)n1 (stereo not given)	-7.11%
Cc1ccc(CN2CCCn3c(nc(Cn4cncn4)cc3=O)C2)s1	-1.6%
COc1ncccc1CN1CCC2[C@H]1CCN2CCN(C)C (stereo not given in full)	2.77%
Cc1cc(C)nc(C2CCCN2S(=O)(=O)N2CCOCC2)n1 (stereo not given)	0.55%
N#Cc1cccc(CN2C[C@@H](NC(=O)C3CC3)[C@H]3OCCC[C@H]32)c1	6.44%
CN(C)S(=O)(=O)N1CCCC(CCC(=O)Nc2ccc(Cl)cc2)C1 (stereo not given)	-12.5%
CS(=O)(=O)NC1CCCN(C(=O)NCc2ccccc2Cl)C1 (stereo not given)	-12.8%
CN(C)C(CNC(=O)NCc1ccco1)c1cccs1 (stereo not given)	-3.29%
Cc1cccc(-c2cc(-c3c(C)nn(CCO)c3C)c(C#N)c(N)n2)c1	20.2%
Cc1nc(CN2CCCN(C(=O)c3c(C)noc3C)CC2)cs1	-2.87%
CN(C)CCN(C)C[C@H]1CN2CC[C@H]1C[C@@H]2CNC(=O)Nc1ccsc1	9.53%
O=C(CCCNC(=O)Nc1ccc(F)cc1F)Nc1cn[nH]c1	9.19%
CN(Cc1ccc(-n2cccn2)cc1)c1cc(N)nc(N)n1	86.7%
CN(Cc1nc(Cc2cccc(C(F)(F)F)c2)no1)C1CCOCC1	6.39%
Cc1cccc(-c2nnc(C(C)NCCn3cc(C)cn3)o2)c1 (stereo not given)	-8.32%
COCC(=O)NCC1CCCN(Cc2cc3ccccc3[nH]2)C1 (stereo not given)	7.32%
O=C(CCCOc1ccc(F)cc1F)N1CCCC(n2cccn2)C1 (stereo not given)	-4.75%
Cc1cc(C)c2c(N3CCC(O)(Cn4ccnc4)CC3)ncnc2n1	-3.28%

SMILES	cytotoxicity at 10 µM
Cc1csc(N2CCN(C(=O)CCCNc3ncccn3)CC2)n1	-16.3%
O=C(NC1CC1)[C@H]1C[C@H]2OCC[C@H]2N(Cc2ccc(F)cc2)C1	3.62%
Cc1cccc(CNC2CC(=O)N(CCc3cccc(Cl)c3)C2)n1 (stereo not given)	-134%
COc1ccccc1OC1(C(=O)O)CCN(c2nccnc2C)CC1	-10.4%
COc1ccc(N2CCN(C(=O)C3CN(C)C(=O)N3)CC2(C)C)cc1 (stereo not given)	0.254%
Cc1ccc2c(c1)N(C(=O)c1nccnc1N)CC(C)O2 (stereo not given)	-1.65%
N#Cc1cc(S(N)(=O)=O)ccc1NC1CCc2cc(Cl)ccc21 (stereo not given)	29.1%
CC(O)CN1CCC(CN(C)Cc2ccc(C(N)=O)cc2)CC1 (stereo not given)	-1.66%
CN(C)CCN(C)C(=O)c1cnc2c(c1)nc(-c1ccccc1Cl)n2C	9.3%
CNC(=O)C1(CCCc2ccncc2)CCN1 (stereo not given)	-9.08%
Cc1nc(Cc2ccc(F)cc2)cc(C2COCCN2)n1 (stereo not given)	3.44%
Cc1nn(C)c(N(C)C)c1CNCC(O)COc1cccc(F)c1 (stereo not given)	6.2%
CC(C)Cc1cc(C(=O)N2CCC(C(=O)N3CCOCC3)CC2)on1	-8.61%
Cc1nnsc1C(=O)NCc1cccnc1N(C)Cc1ccccc1	-6.91%
CCO[C@@H]1CCN(C(=O)c2ccc[nH]2)[C@@H]1Cc1cccnc1	-80.2%
CCc1cnc(CN(C)C2CCN(CC(=O)Nc3cc(C)on3)C2)o1 (stereo not given)	0.2%
N#Cc1ccccc1CN(CC(N)=O)C1CCCC1	10.4%
Cc1cccc(C)c1Nc1noc2c1CN(C(=O)c1cn(C)cn1)CC2	12.9%
COCCC(Cc1cccc(Br)c1)C(N)=O (stereo not given)	8.42%
CC(C)(C)OCC1CN(Cc2cccs2)S(=O)(=O)c2cnccc2O1 (stereo not given)	2.89%
O=C(O)c1nnn(-c2cccc(C(F)(F)F)c2)c1-c1ccncc1	4.76%
CCOC[C@H]1CC[C@H]2[C@H](CCN2C(=O)c2cnccn2)O1	2.22%

SMILES	cytotoxicity at 10 µM
CC(C)CCC(=O)N1CCN(C(=O)c2ccc(-n3cccn3)cc2)CC1	4.28%
CCC(C)Oc1ccc(CNCCNC(C)=O)cc1OC (stereo not given)	-8.09%
Cc1cc(C(=O)N2CCOC[C@H](Oc3cccnc3)C2)c(C(F)(F)F)o1	3.11%
CCOc1cccc(C(=O)N2CCC(c3n[nH]c(C4CC4)n3)CC2)c1	-16.8%
CC(C)c1nc(CNc2ccc(CCO)cc2)cs1	20.1%
Cc1ccccc1OCC(=O)N1CCCC(CNS(C)(=O)=O)C1 (stereo not given)	2.07%
Cc1nc(CNC(=O)NCC(O)c2cccc(Cl)c2)cs1 (stereo not given)	-16.1%
CNS(=O)(=O)c1csc(C(=O)NCc2sccc2C)c1	4.63%
COC(C)(CNS(=O)(=O)c1cnn(C)c1)c1ccccc1F (stereo not given)	-4.8%
Cc1nc(NC2CCCC2)cc(C2CCN2C(=O)c2cnn(C)c2)n1 (stereo not given)	8.89%
Cn1cc(C(=O)NCc2cncc3c2CCN(CC2CC2)C3)cn1	-103%
COCCN1C(=O)[C@@H]2CC[C@H]1CN(c1nccc(C3CCCC3)n1)C2	7.67%
CC(OCC(F)(F)F)C(=O)N1CCCC1 (stereo not given)	-14%
Cc1ccc(NC(=O)C2CCCN2C(=O)C2CC2)nc1 (stereo not given)	-2.15%
O=C(C1CC1)N1CCc2ccccc2C12CCNCC2	5.35%
COc1ccc(CNC(C)c2ccc(Cl)cc2)c(OC)c1OC (stereo not given)	7.74%
CCS(=O)(=O)N1CC(=O)N(CCCc2ccccc2)CC(O)C1 (stereo not given)	-5.64%
c1cnc(N2CCc3onc(CN4CCCC4)c3C2)cn1	-3.09%
O=C(NCCn1ccnc1)c1ccn(-c2cccc(F)c2)n1	-5.28%
CN(Cc1ccc(F)cc1)[C@@H]1CN(C(=O)c2cccs2)C[C@H]1O	3.92%
Oc1nnc(-c2cccs2)c2sc(N3CCCC3)nc12	-2.73%
c1cc(CN2CCC3(CC2)CC(N2CCCC2)CO3)co1 (stereo not given)	2.38%

SMILES	cytotoxicity at 10 µM
Cc1cccc(CN2CCC3(CC2)CC(Oc2cccnc2)C3)n1	12.7%
Cn1cc(C(=O)NCc2cn3c(n2)CN(Cc2ccncc2)CC3)cn1	5.71%
COc1cc(C#N)ccc1OCC(=O)NS(=O)(=O)c1ccccc1	0.165%
O=C(c1cnc(O)c(Cl)c1)N1CCCC(c2nccs2)C1 (stereo not given)	3.63%
CCS(=O)(=O)c1ccc(N2CCC(NC(=O)CC3CCCC3)CC2)cc1	22.7%
Cc1ccc2c(c1)CCC2NCc1c(C)nn(CCO)c1C (stereo not given)	11.2%
O=C1OCCN1c1cccc(CNCc2cc(F)ccc2F)c1	25.3%
CNC(=O)c1[nH]nc2c1CN(c1cc(C3CCCNC3)nc(C)n1)CC2 (stereo not given)	-51.8%
CS(=O)(=O)c1ccc(NCCC2CCCO2)c(S(C)(=O)=O)c1 (stereo not given)	-4.27%
Cc1ccc(C(C)(O)CNC(=O)NCCc2ccc3c(c2)CCO3)o1 (stereo not given)	-4.53%
CCc1nnc2n1CCN(C(=O)c1ccc3c(c1)[nH]c(=O)n3C)C2	-3.22%
CCn1cc(NC(=O)NCC(C)(C)N2CCc3ccccc3C2)cn1	-5.16%
COc1ccc(CN2CCCC(Nc3cccc(F)c3)C2)cc1O (stereo not given)	5.76%
O=C(NCc1cncc2c1CCN(CC1CCOC1)C2)c1ccco1 (stereo not given)	-9.55%
Cn1cc(CNc2ccc(F)c(N3CCCS3(=O)=O)c2)cn1	-12.8%
Cc1nc(CN(C)Cc2csc(-c3cccs3)n2)co1	-6.06%
OCC1(Cc2ccc(Cl)cc2)CCN(Cc2cccnc2)CC1	-45.6%
CC(NC(=O)Cn1ccc(=O)n(C)c1=O)c1ccccc1F (stereo not given)	-10.6%
CN(Cc1cnn(C)c1)c1nccc(-c2cc(C(=O)O)ccn2)n1	-7.33%
COc1ncc(-c2cc(NC3CCCC3)nc3[nH]ccc23)c(OC)n1	16.3%
Cc1cc(-c2ccc(=O)n(C3CCN(C(=O)C4CC4)CC3)n2)c(C)o1	4.79%
Cc1cc(=O)n2nc(Oc3cccc(I)c3)sc2n1	3.63%
